The source of these data is ChEMBL document CHEMBL4513216, “Probing the Open Global Health Chemical Diversity Library for Multistage-Active Starting Points for Next-Generation Antimalarials” (ACS Infect Dis, 2020).

A short description of the data set: Toxicity liver stage against HepG2, at 10uM. The data set is classed as cell-based. Set-up: test concentration 10 uM, cell line HepG2-A16-CD81EGFP. Conditions: human, HepG2-A16-CD81EGFP cells; read-out: INHIBITION
Summed up: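 Uninfected HepG2-A16-CD81EGFP cells, 3 × 10^3 per well, 1536-well, plated on prespotted compound at 10 μM final, parasite-free screening media added to match infected plates; puromycin 10 μM positive, DMSO 0.5% negative; run in parallel with 48 h PbLuc assay at 37 °C, 5% CO2; viability by CellTiter-Glo luminescence, normalized to controls.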
Consider `CCN(C)CC(C)Cn1cnc(-c2ccccc2)c1C` (stereo not given), for which the cytotoxicity at 10 µM was -3.06%. For the compound `O=C(CC(F)(F)F)N1C[C@H]2CCN[C@H]2C1`, the cytotoxicity at 10 µM was determined as 2.95%. Next, `COCc1nc(CN2C(=O)OC[C@@H]2C(C)C)no1`: -12.4%; `Cc1cc(NC(=O)CN2CCN(c3nccs3)C(C)C2)on1` (stereo not given): -5.35%. The figure for `CCc1nc(CN2CCOC(Cn3nc(C)nc3C)C2)no1` (stereo not given) is -5.38%; for `CN1CC(=O)N(c2cccc(F)c2)CC12CCN(Cc1cccnc1)C2` (stereo not given) it is 9.69%. Next, `Cc1nc2c(C#N)cnn2c(C)c1CCC(=O)N(C)C(C)C(C)C` (stereo not given): -43.7%. Regarding `CCn1cc(CN2CCCN(C(=O)c3cccn3C)CC2)cn1`, the cytotoxicity at 10 µM is -5.85%. Next, `CN(C)Cc1cnn(-c2ccccc2C(=O)N(C)Cc2ccccc2)c1`: -6.54%; `NC(=O)C1CCCN(S(=O)(=O)c2cnn(-c3ccccc3)c2)C1` (stereo not given): -66.6%. As to `CCS(=O)(=O)N(C)CC(=O)Nc1ccc(Br)cn1`, the cytotoxicity at 10 µM was -0.0481%.

In the case of `O=C(C1=CCCC1)N1CCO[C@H]2[C@@H](Oc3ccccn3)CC[C@@H]21`, the cytotoxicity at 10 µM was found to be 0.179%.

`COc1ccc(CC(=O)N2C[C@H]3CN(Cc4ccccn4)C[C@H]3C2)cc1`: the cytotoxicity at 10 µM stood at 3.5%.

For `Cc1cnn(CCNCc2cc(C)no2)c1`, the cytotoxicity at 10 µM amounted to 8.77%. In the case of `CN(C)c1ncccc1CNC(=O)NCCN(C)C1CCCC1`, the cytotoxicity at 10 µM was -11.9%. Take `O=C(CNc1cccc(S(=O)(=O)C(F)F)c1)NCc1ccco1`: the cytotoxicity at 10 µM was -40.5%. For the compound `COCCC1CN(Cc2cn(CCC(N)=O)c3ccccc23)CCO1` (stereo not given), the cytotoxicity at 10 µM was -3.15%. The figure for `CC(C)Cc1cc(NC(=O)c2cccnc2)n(C)n1` is -7.09%; for `N#Cc1cnn(-c2ccc(C(=O)N(C3CCCCC3)C3CC3)cc2)c1N` it is -2.54%; for `CSc1ccc(CN(CCO)C(=O)CCc2cccc(F)c2)cc1` it is 2.93%. The figure for `Cc1cccc(C2(CNC(=O)CCNS(C)(=O)=O)CCCC2)c1` is -5.92%. On to `COCCCNC(=O)NCc1ccc(N2CCOC(C)C2)nc1` (stereo not given), for which the cytotoxicity at 10 µM is -5.82%. For the compound `CCN1CCN(C)C2(CCN(Cc3ccc(C)o3)CC2)C1=O`, the cytotoxicity at 10 µM is -7.1%. The figure for `CN1CC[C@]2(CN(CC3CC3)C[C@H]2c2ccccc2)C1=O` is 3.15%. The figure for `O=C1[C@H]2CN(Cc3cccs3)C[C@H]2CN1c1ccsc1` is -79%. Next, `CCc1noc(C(C)N2CCN(Cc3nnc(C4CC4)o3)CC2)n1` (stereo not given): -4.79%; `Cc1cc(C)c(C(=O)N(C)CCN(C)C(=O)OC(C)(C)C)[nH]1`: 3.87%; `N#Cc1cccc(C(=O)N2CCN(c3ncccn3)CC2)c1`: -0.0581%. Regarding `Cc1ncc(C(=O)OCC2CCN(c3ccccc3)C2)s1` (stereo not given), the cytotoxicity at 10 µM is -16%. The figure for `O=C(CN1C(=O)CCC1=O)NCc1nn(C2CCCC2)c2c1CCCC2` is 1.97%; for `CC(C)(CN1CCC(Cc2ccc(CO)cc2)C1)N1CCOCC1` (stereo not given) it is -2.71%.

For `CCC(=O)c1ccc(OCC(=O)NC(C)c2nnn[nH]2)cc1` (stereo not given), the cytotoxicity at 10 µM was -1.62%. For the compound `CCC(CO)N(Cc1ccccn1)C(=O)c1ncccc1C` (stereo not given), the cytotoxicity at 10 µM came out at 3.42%. Next, `CCOCCn1c(=O)[nH]c2cc(C(=O)N(C)Cc3cc(C)[nH]n3)ccc21`: -0.673%; `COC(=O)C1CCN(C(=O)Cn2ccc(-c3ccccc3)n2)CC1`: -1.22%; `OCCN1CCC(CNCc2cn(-c3ccccc3)nn2)CC1`: 0.03%. As to `CSc1ccc(S(=O)(=O)NC2CNC(=O)C2)cc1` (stereo not given), the cytotoxicity at 10 µM is -2.46%. In the case of `COc1ncccc1CNC(=O)NCCNC(=O)c1ccco1`, the cytotoxicity at 10 µM is -0.313%.

Turning to `CC(=O)N1CCC2(CN(CC3CCCC3)C2)C1`, the cytotoxicity at 10 µM stood at 2.05%. In the case of `CC(C)N1CCCC(CCCc2ccccn2)(C(=O)O)C1` (stereo not given), the cytotoxicity at 10 µM came to 2.6%.
